From ChEMBL document CHEMBL4152256, “Structure-activity relationship of new antimalarial 1-aryl-3-susbtituted propanol derivatives: Synthesis, preliminary toxicity profiling, parasite life cycle stage studies, target exploration, and targeted delivery” (Eur J Med Chem, 2018)

Experiments:
[1] = tested on: Plasmodium falciparum; experiment: Antiplasmodial activity against multidrug-resistant Plasmodium falciparum FCR-3 by [3H]-hypoxanthine incorporation assay; assay type: functional, organism-based, FCR-3/Gambia; settings: Plasmodium falciparum, FCR-3/Gambia
Outline: (§1)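 Blood-stage P. falciparum 3D7 and FCR-3 were tested by a modified [3H]-hypoxanthine incorporation assay. Chloroquine was the reference in all runs.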

[2] = tested on: Plasmodium falciparum; experiment: Antiplasmodial activity against chloroquine-sensitive Plasmodium falciparum 3D7 by [3H]-hypoxanthine incorporation assay; assay type: functional, organism-based; settings: Plasmodium falciparum, 3D7; outline: as §1
[3] = Cytotoxicity against human HepG2A16 cells by MTT assay; assay type: cell-based; settings: HepG2A16 cells
Outline: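 MTT viability assay on HepG2-A16 cells, giving CC50 values.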

[4] = Selectivity index, ratio of CC50 for human HepG2A16 cells by MTT assay to IC50 for multidrug-resistant Plasmodium falciparum FCR-3; assay type: toxicity; settings: HepG2A16 cells, read-out: Ratio CC50/IC50
Outline: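 HepG2-A16 human hepatoma cells were tested by MTT viability assay to give CC50. Blood-stage activity was measured against the multidrug-resistant P. falciparum FCR-3 strain by [3H]-hypoxanthine incorporation to give IC50. SI = CC50 HepG2 / FCR-3 IC50.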

[5] = Genotoxicity in Salmonella typhimurium TA1535 harboring pSK1002 assessed as survival at 0.016 mg/ml in absence of Sprague-Dawley rat liver S9 fraction after by SOS/umu assay relative to control; assay type: toxicity, organism-based; settings: salmonella enterica subsp. enterica serovar typhimurium, read-out: Survival
[6] = Genotoxicity in Salmonella typhimurium TA1535 harboring pSK1002 assessed as umu gene induction at 0.016 mg/ml in absence of Sprague-Dawley rat liver S9 fraction after by SOS/umu assay relative to control; assay type: toxicity, organism-based; settings: salmonella enterica subsp. enterica serovar typhimurium, read-out: FC
[7] = Genotoxicity in Salmonella typhimurium TA1535 harboring pSK1002 assessed as survival at 0.016 mg/ml in presence of Sprague-Dawley rat liver S9 fraction after by SOS/umu assay relative to control; assay type: toxicity, organism-based; settings: salmonella enterica subsp. enterica serovar typhimurium, read-out: Survival
[8] = Genotoxicity in Salmonella typhimurium TA1535 harboring pSK1002 assessed as umu gene induction at 0.016 mg/ml in presence of Sprague-Dawley rat liver S9 fraction after by SOS/umu assay relative to control; assay type: toxicity, organism-based; settings: salmonella enterica subsp. enterica serovar typhimurium, read-out: FC
[9] = Genotoxicity in Salmonella typhimurium TA1535 harboring pSK1002 assessed as survival at 0.008 mg/ml in absence of Sprague-Dawley rat liver S9 fraction after by SOS/umu assay relative to control; assay type: toxicity, organism-based; settings: salmonella enterica subsp. enterica serovar typhimurium, read-out: Survival
[10] = Genotoxicity in Salmonella typhimurium TA1535 harboring pSK1002 assessed as umu gene induction at 0.008 mg/ml in absence of Sprague-Dawley rat liver S9 fraction after by SOS/umu assay relative to control; assay type: toxicity, organism-based; settings: salmonella enterica subsp. enterica serovar typhimurium, read-out: FC
[11] = Genotoxicity in Salmonella typhimurium TA1535 harboring pSK1002 assessed as survival at 0.008 mg/ml in presence of Sprague-Dawley rat liver S9 fraction after by SOS/umu assay relative to control; assay type: toxicity, organism-based; settings: salmonella enterica subsp. enterica serovar typhimurium, read-out: Survival
[12] = Genotoxicity in Salmonella typhimurium TA1535 harboring pSK1002 assessed as umu gene induction at 0.008 mg/ml in presence of Sprague-Dawley rat liver S9 fraction after by SOS/umu assay relative to control; assay type: toxicity, organism-based; settings: salmonella enterica subsp. enterica serovar typhimurium, read-out: FC
[13] = Genotoxicity in Salmonella typhimurium TA1535 harboring pSK1002 assessed as survival at 0.004 mg/ml in absence of Sprague-Dawley rat liver S9 fraction after by SOS/umu assay relative to control; assay type: toxicity, organism-based; settings: salmonella enterica subsp. enterica serovar typhimurium, read-out: Survival
[14] = Genotoxicity in Salmonella typhimurium TA1535 harboring pSK1002 assessed as umu gene induction at 0.004 mg/ml in absence of Sprague-Dawley rat liver S9 fraction after by SOS/umu assay relative to control; assay type: toxicity, organism-based; settings: salmonella enterica subsp. enterica serovar typhimurium, read-out: FC
[15] = Genotoxicity in Salmonella typhimurium TA1535 harboring pSK1002 assessed as survival at 0.004 mg/ml in presence of Sprague-Dawley rat liver S9 fraction after by SOS/umu assay relative to control; assay type: toxicity, organism-based; settings: salmonella enterica subsp. enterica serovar typhimurium, read-out: Survival
[16] = Genotoxicity in Salmonella typhimurium TA1535 harboring pSK1002 assessed as umu gene induction at 0.004 mg/ml in presence of Sprague-Dawley rat liver S9 fraction after by SOS/umu assay relative to control; assay type: toxicity, organism-based; settings: salmonella enterica subsp. enterica serovar typhimurium, read-out: FC
[17] = Genotoxicity in Salmonella typhimurium TA1535 harboring pSK1002 assessed as survival at 0.002 mg/ml in absence of Sprague-Dawley rat liver S9 fraction after by SOS/umu assay relative to control; assay type: toxicity, organism-based; settings: salmonella enterica subsp. enterica serovar typhimurium, read-out: Survival
[18] = Genotoxicity in Salmonella typhimurium TA1535 harboring pSK1002 assessed as umu gene induction at 0.002 mg/ml in absence of Sprague-Dawley rat liver S9 fraction after by SOS/umu assay relative to control; assay type: toxicity, organism-based; settings: salmonella enterica subsp. enterica serovar typhimurium, read-out: FC
[19] = Genotoxicity in Salmonella typhimurium TA1535 harboring pSK1002 assessed as survival at 0.002 mg/ml in presence of Sprague-Dawley rat liver S9 fraction after by SOS/umu assay relative to control; assay type: toxicity, organism-based; settings: salmonella enterica subsp. enterica serovar typhimurium, read-out: Survival
[20] = Genotoxicity in Salmonella typhimurium TA1535 harboring pSK1002 assessed as umu gene induction at 0.002 mg/ml in presence of Sprague-Dawley rat liver S9 fraction after by SOS/umu assay relative to control; assay type: toxicity, organism-based; settings: salmonella enterica subsp. enterica serovar typhimurium, read-out: FC
[21] = Genotoxicity in Salmonella typhimurium TA1535 harboring pSK1002 assessed as survival at 0.001 mg/ml in absence of Sprague-Dawley rat liver S9 fraction after by SOS/umu assay relative to control; assay type: toxicity, organism-based; settings: salmonella enterica subsp. enterica serovar typhimurium, read-out: Survival
[22] = Genotoxicity in Salmonella typhimurium TA1535 harboring pSK1002 assessed as umu gene induction at 0.001 mg/ml in absence of Sprague-Dawley rat liver S9 fraction after by SOS/umu assay relative to control; assay type: toxicity, organism-based; settings: salmonella enterica subsp. enterica serovar typhimurium, read-out: FC
[23] = Genotoxicity in Salmonella typhimurium TA1535 harboring pSK1002 assessed as survival at 0.001 mg/ml in presence of Sprague-Dawley rat liver S9 fraction after by SOS/umu assay relative to control; assay type: toxicity, organism-based; settings: salmonella enterica subsp. enterica serovar typhimurium, read-out: Survival
[24] = Genotoxicity in Salmonella typhimurium TA1535 harboring pSK1002 assessed as umu gene induction at 0.001 mg/ml in presence of Sprague-Dawley rat liver S9 fraction after by SOS/umu assay relative to control; assay type: toxicity, organism-based; settings: salmonella enterica subsp. enterica serovar typhimurium, read-out: FC
[25] = Genotoxicity in Salmonella typhimurium TA1535 harboring pSK1002 assessed as survival at 0.0005 mg/ml in absence of Sprague-Dawley rat liver S9 fraction after by SOS/umu assay relative to control; assay type: toxicity, organism-based; settings: salmonella enterica subsp. enterica serovar typhimurium, read-out: Survival
[26] = Genotoxicity in Salmonella typhimurium TA1535 harboring pSK1002 assessed as umu gene induction at 0.0005 mg/ml in absence of Sprague-Dawley rat liver S9 fraction after by SOS/umu assay relative to control; assay type: toxicity, organism-based; settings: salmonella enterica subsp. enterica serovar typhimurium, read-out: FC
[27] = Genotoxicity in Salmonella typhimurium TA1535 harboring pSK1002 assessed as survival at 0.0005 mg/ml in presence of Sprague-Dawley rat liver S9 fraction after by SOS/umu assay relative to control; assay type: toxicity, organism-based; settings: salmonella enterica subsp. enterica serovar typhimurium, read-out: Survival
[28] = Genotoxicity in Salmonella typhimurium TA1535 harboring pSK1002 assessed as umu gene induction at 0.0005 mg/ml in presence of Sprague-Dawley rat liver S9 fraction after by SOS/umu assay relative to control; assay type: toxicity, organism-based; settings: salmonella enterica subsp. enterica serovar typhimurium, read-out: FC
[29] = Genotoxicity in Salmonella typhimurium TA1535 harboring pSK1002 assessed as survival at 0.0002 mg/ml in absence of Sprague-Dawley rat liver S9 fraction after by SOS/umu assay relative to control; assay type: toxicity, organism-based; settings: salmonella enterica subsp. enterica serovar typhimurium, read-out: Survival
[30] = Genotoxicity in Salmonella typhimurium TA1535 harboring pSK1002 assessed as umu gene induction at 0.0002 mg/ml in absence of Sprague-Dawley rat liver S9 fraction after by SOS/umu assay relative to control; assay type: toxicity, organism-based; settings: salmonella enterica subsp. enterica serovar typhimurium, read-out: FC
[31] = Genotoxicity in Salmonella typhimurium TA1535 harboring pSK1002 assessed as survival at 0.0002 mg/ml in presence of Sprague-Dawley rat liver S9 fraction after by SOS/umu assay relative to control; assay type: toxicity, organism-based; settings: salmonella enterica subsp. enterica serovar typhimurium, read-out: Survival
[32] = Genotoxicity in Salmonella typhimurium TA1535 harboring pSK1002 assessed as umu gene induction at 0.0002 mg/ml in presence of Sprague-Dawley rat liver S9 fraction after by SOS/umu assay relative to control; assay type: toxicity, organism-based; settings: salmonella enterica subsp. enterica serovar typhimurium, read-out: FC
[33] = Solubility of the compound in DSPC:cholesterol:DSPE-PEG2000-Mal:DOPE-Rho lipid mixture at 250 uM; assay type: physicochemical
Outline: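 Compound added at 250 µM drug to the initial liposome lipid mixture (10 mM total lipid); precipitation and UV-visible absorbance above 300 nm assessed after encapsulation, removal of unencapsulated material and extraction with 1% w/v SDS in RPMI-A.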

Compound | IC50 [1] [µM] | IC50 [2] [µM] | CC50 [3] [µM] | selectivity ratio [4] | viability at 0.016 mg/ml [5] [%] | fold induction at 0.016 mg/ml [6] | viability at 0.016 mg/ml [7] [%] | fold induction at 0.016 mg/ml [8] | viability at 0.008 mg/ml [9] [%] | fold induction at 0.008 mg/ml [10] | viability at 0.008 mg/ml [11] [%] | fold induction at 0.008 mg/ml [12] | viability at 0.004 mg/ml [13] [%] | fold induction at 0.004 mg/ml [14] | viability at 0.004 mg/ml [15] [%] | fold induction at 0.004 mg/ml [16] | viability at 0.002 mg/ml [17] [%] | fold induction at 0.002 mg/ml [18] | viability at 0.002 mg/ml [19] [%] | fold induction at 0.002 mg/ml [20] | also measured
OC(CCN1CCN(C(c2ccccc2)c2ccccc2)CC1)c1ccc(Br)cc1 (stereo unspecified) | 3.09 | 52.2 | 351 | 114 | 121 | 0.8 | 87.8 | 1 | 116 | 1.1 | 98.1 | 0.9 | 114 | 1 | 87.2 | 1 | 105 | 1.1 | 85.9 | 0.8 | viability at 0.001 mg/ml [21]: 98.3%; fold induction at 0.001 mg/ml [22]: 1; viability at 0.001 mg/ml [23]: 84.1%; fold induction at 0.001 mg/ml [24]: 0.7; viability at 0.0005 mg/ml [25]: 108%; fold induction at 0.0005 mg/ml [26]: 0.8; viability at 0.0005 mg/ml [27]: 104%; fold induction at 0.0005 mg/ml [28]: 0.5; viability at 0.0002 mg/ml [29]: 107%; fold induction at 0.0002 mg/ml [30]: 0.8; viability at 0.0002 mg/ml [31]: 96.7%; fold induction at 0.0002 mg/ml [32]: 1; solubility [33]: Insoluble
OC(CCN1CCN(C(c2ccccc2)c2ccccc2)CC1)c1ccc(Cl)cc1 (stereo unspecified) | 3.93 | 24.9 | 462 | 118 | 112 | 0.9 | 86.6 | 1.1 | 125 | 0.9 | 98.8 | 0.9 | 102 | 1 | 89.5 | 1 | 108 | 1 | 88.9 | 0.7 | viability at 0.001 mg/ml [21]: 106%; fold induction at 0.001 mg/ml [22]: 1.1; viability at 0.001 mg/ml [23]: 96.7%; fold induction at 0.001 mg/ml [24]: 0.6; viability at 0.0005 mg/ml [25]: 110%; fold induction at 0.0005 mg/ml [26]: 0.9; viability at 0.0005 mg/ml [27]: 94.3%; fold induction at 0.0005 mg/ml [28]: 0.6; viability at 0.0002 mg/ml [29]: 105%; fold induction at 0.0002 mg/ml [30]: 1; viability at 0.0002 mg/ml [31]: 96.4%; fold induction at 0.0002 mg/ml [32]: 1; solubility [33]: Insoluble
